Measurements as given in ChEMBL document CHEMBL3861989, “Amending HIV Drugs: A Novel Small-Molecule Approach To Target Lupus Anti-DNA Antibodies” (J Med Chem, 2016).
The source made the active and inactive calls. The calls are words filed in the database; no cut-off is given here.

Assays:
[1] = (§1) Binding affinity to mouse anti-dsDNA monoclonal antibody R4A assessed as inhibition of RA4 binding to DWEYS peptide preincubated for 1 hr followed by DWEYS peptide addition measured after 1 hr by ELISA
Method in brief: (§2)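 Competitive ELISA: plates coated with DWEYS peptide overnight at 37 °C uncovered, blocked 3% BSA/PBS 1 h 37 °C. Compounds at varying concentrations preincubated with R4A (20 µg/mL) 1 h 37 °C, then added to washed wells 1 h 37 °C. Detection with alkaline phosphatase anti-mouse IgG (1:1000, 1 h RT), pNPP substrate 30–60 min, absorbance 405 nm.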

Mus musculus [2] = assay: Toxicity in CD-1 mouse assessed as tissue abnormalities administered daily for 1 week; type: organism-based; details: in vivo, 168 h
Mus musculus [3] = assay: Toxicity in CD-1 mouse assessed as behavioral changes administered daily for 1 week; type: organism-based; details: in vivo, 168 h
Mus musculus [4] = species: Mus musculus; assay: Neuroprotective activity in C57BL/6 mouse assessed as inhibition of R4A-induced hippocampal neuron apoptosis at 50 uM pretreated to mouse followed by R4A injection measured after 1 day by TUNEL assay; type: functional
Method in brief: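 Male C57BL/6 mice (30–34 g) anesthetized with 2.5% avertin ip. R4A (20 µg/mL) preincubated with vehicle or compound (50 µM) and injected stereotaxically (2 µL) into dorsal hippocampus CA1.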

Mus musculus [5] = species: Mus musculus; assay: Binding affinity to mouse anti-dsDNA monoclonal antibody R4A assessed as inhibition of RA4 binding to mouse kidney glomeruli antigens by measuring suppression of antibody deposition in kidney glomeruli at 50 uM preincubated for 1 hr followed by glomeruli addition by fluorescence microscopic analysis
Method in brief: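 Murine glomeruli isolated and adhered to glass slides. R4A (20 µg/mL) preincubated with compound (50 µM) 1 h at 37 °C, then applied to glomeruli 1 h at room temperature. Bound antibody detected with FITC-conjugated anti-mouse IgG, PBS washes, fluorescence imaging.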

Mus musculus [6] = species: Mus musculus; assay: as §1; method in brief: as §2
Mus musculus [7] = species: Mus musculus; assay: Binding affinity to mouse anti-dsDNA monoclonal antibody R4A assessed as inhibition of RA4 binding to DWEYS peptide at 5 to 50 uM preincubated for 1 hr followed by DWEYS peptide addition measured after 1 hr by ELISA; method in brief: as §2
Mus musculus [8] = assay: Reduction in glomerular sclerosis score in kidney of NZB/NZW F1 mouse systemic lupus erythematosus model at 5 mg/kg/day, ip bid administered on day 1 at 22 weeks of age measured daily during compound dosing at 60 weeks by conglomerate blinded analysis; type: functional, organism-based
Method in brief: (§3)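 Female NZB/W F1 mice dosed ip twice daily (5 mg kg−1 day−1) from 22 weeks of age. Formalin-fixed, paraffin-embedded kidney sections stained with H&E and scored blind by one investigator, 0–3+ each for glomerular sclerosis, hypercellularity, crescents, interstitial nephritis and perivascular infiltrates. Combined scores assessed at 60 weeks.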

Mus musculus [9] = assay: Induction of delayed onset of systemic lupus erythematosus disease in NZB/W F1 mouse model at 5 mg/kg/day, ip bid administered on day 1 at 22 weeks of age measured daily during compound dosing up to 34 weeks of age; type: functional
Method in brief: (§4)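 Female NZB/W F1 mice from 22 weeks of age, before severe proteinuria, grouped by matched mean proteinuria and body weight (n = 10/group). Vehicle or compound at 5 mg kg−1 day−1 given ip twice daily. Body weight weekly, proteinuria every 2 weeks. Removal on ≥20% weight loss, prostration, or ≥3+ proteinuria two consecutive weeks; study end at 46 weeks.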

Mus musculus [10] = assay: Toxicity in CD-1 mouse assessed as drug tolerance at 1 mg/kg, iv as infusion or 10 mg/kg via oral gavage measured up to 60 mins for iv dosing or up to 240 mins for oral gavage; type: organism-based; details: in vivo
Mus musculus [11] = assay: anti-DWEYS peptide reactivity in serum of NZB/NZW F1 mouse systemic lupus erythematosus model at 5 mg/kg/day, ip bid administered on day 1 to 71
Mus musculus [12] = assay: Inhibition of tubule dilation and casts in kidney of NZB/NZW F1 mouse systemic lupus erythematosus model at 5 mg/kg/day, ip bid administered on day 1 at 22 weeks of age measured at 60 weeks by hematoxylin and eosin staining based assay; type: functional, organism-based; method in brief: as §3
Mus musculus [13] = assay: Reduction in glomerular cellularity score in kidney of NZB/NZW F1 mouse systemic lupus erythematosus model at 5 mg/kg/day, ip bid administered on day 1 at 22 weeks of age measured daily during compound dosing at 60 weeks by conglomerate blinded analysis; type: functional, organism-based; method in brief: as §3
Mus musculus [14] = assay: Increase in disease free survival in NZB/W F1 mouse systemic lupus erythematosus model at 5 mg/kg/day, ip bid administered on day 1 at 22 weeks of age measured daily during compound dosing up to 34 weeks of age; type: functional, organism-based; method in brief: as §4
Mus musculus [15] = assay: Inhibition of lymphocyte aggregation in kidney of NZB/NZW F1 mouse systemic lupus erythematosus model at 5 mg/kg/day, ip bid administered on day 1 at 22 weeks of age measured at 60 weeks by hematoxylin and eosin staining based assay; type: functional, organism-based; method in brief: as §3
Mus musculus [16] = assay: Inhibition of glomerulonephropathy in kidney of NZB/NZW F1 mouse systemic lupus erythematosus model at 5 mg/kg/day, ip bid administered on day 1 at 22 weeks of age measured at 60 weeks by hematoxylin and eosin staining based assay; type: functional, organism-based; method in brief: as §3
Mus musculus [17] = assay: Reduction in interstitial inflammation score in kidney of NZB/NZW F1 mouse systemic lupus erythematosus model at 5 mg/kg/day, ip bid administered on day 1 at 22 weeks of age measured daily during compound dosing at 60 weeks by conglomerate blinded analysis; type: functional, organism-based; method in brief: as §3
Mus musculus [18] = assay: Toxicity in NZB/W F1 mouse systemic lupus erythematosus model assessed as body weight loss at 5 mg/kg/day, ip bid administered on day 1 at 22 weeks of age measured daily during compound dosing up to 34 weeks of age; type: organism-based; details: in vivo; method in brief: as §4
Mus musculus [19] = assay: Reduction in crescents score in kidney of NZB/NZW F1 mouse systemic lupus erythematosus model at 5 mg/kg/day, ip bid administered on day 1 at 22 weeks of age measured daily during compound dosing at 60 weeks by conglomerate blinded analysis; type: functional, organism-based; method in brief: as §3
Mus musculus [20] = assay: Inhibition of IgG level in glomeruli of NZB/NZW F1 mouse systemic lupus erythematosus model at 5 mg/kg/day, ip bid administered on day 1 at 22 weeks of age; type: functional, organism-based
Method in brief: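 Female NZB/W F1 mice dosed ip twice daily (5 mg kg−1 day−1) from 22 weeks of age. Formalin-fixed, paraffin-embedded terminal kidney sections from three representative mice per group stained for mouse IgG in glomeruli.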

Mus musculus [21] = assay: Toxicity in NZB/W F1 mouse systemic lupus erythematosus model assessed as prostration at 5 mg/kg/day, ip bid administered on day 1 at 22 weeks of age measured daily during compound dosing up to 34 weeks of age; type: organism-based; details: in vivo; method in brief: as §4

| Compound | IC50 [1] [µM] | Activity (Mus musculus [2]) | Activity (Mus musculus [3]) | inhibition (Mus musculus [5]) | inhibition (Mus musculus [6]) | inhibition (Mus musculus [7]) | also measured |
| --- | --- | --- | --- | --- | --- | --- | --- |
| CC(C)(C)NC[C@@H]1CNCCN1C[C@@H](O)C[C@H](CN[C@H]1c2ccccc2C[C@H]1O)Cc1ccccc1 | 42.7 |  |  |  |  |  |  |
| Cc1c(O)cccc1CN[C@@H](CSc1ccccc1)[C@H](O)CN1C[C@H]2CCCC[C@H]2C[C@H]1CNC(C)(C)C | 7.27 | Non-Toxic | Non-Toxic | Active | Dose-dependent effect |  | inhibition (Mus musculus [4]): Active |
| Cc1c(O)cccc1C(=O)N[C@@H](CSc1ccccc1)[C@H](O)CN1C[C@H]2CCCC[C@H]2C[C@H]1C(=O)NC(C)(C)C |  |  |  | Active | Dose-dependent effect | Active |  |
| Cc1cccc(C)c1OCC(=O)N[C@@H](Cc1ccccc1)[C@@H](O)C[C@H](Cc1ccccc1)NC(=O)[C@H](C(C)C)N1CCCNC1=O |  |  |  |  | Dose-dependent effect | Active |  |
| CC(C)(C)NC[C@@H]1CC2CCCCC2CN1C[C@@H](O)[C@H](Cc1ccccc1)NC[C@H](CCN)NCC1Nc2ccccc2CC1O (stereo partly drawn) | 4.5 | Non-Toxic | Non-Toxic | Active | Dose-dependent effect |  | Activity (Mus musculus [8]): Active; Time (Mus musculus [9]): 26 - 36 weeks; Activity (Mus musculus [10]): Non-Toxic; inhibition (Mus musculus [11]): Active; inhibition (Mus musculus [12]): Active; Activity (Mus musculus [13]): Active; inhibition (Mus musculus [4]): Active; Activity (Mus musculus [14]): Active; inhibition (Mus musculus [15]): Active; inhibition (Mus musculus [16]): Active; Activity (Mus musculus [17]): Active; Activity (Mus musculus [18]): < 20%; Activity (Mus musculus [19]): Active; inhibition (Mus musculus [20]): Active; Activity (Mus musculus [21]): Non-Toxic |
| CC(C)(C)NC(=O)[C@@H]1CN(Cc2cccnc2)CCN1C[C@@H](O)C[C@@H](Cc1ccccc1)C(=O)N[C@H]1c2ccccc2C[C@H]1O |  |  |  |  |  | Active |  |
| CNCCCN[C@H](CN[C@@H](Cc1ccccc1)C[C@H](O)[C@H](Cc1ccccc1)NCCOc1c(C)cccc1C)C(C)C | 2.08 | Non-Toxic | Non-Toxic | Active | Dose-dependent effect |  |  |
